Bioassay records as filed in PubChem.
The sample as a whole holds a higher share of hits than the screen did.
T cruzi intra = inhibitors of intracellular Trypanosoma cruzi; intracellular Trypanosoma cruzi in host cells, plate reader; AID 651903; actives 4.9% (n = 22,000); activity score (inhibition), % at 5.01 µM; in the data active = activity score above about 55%; inconclusive = no clear call, values can overlap the other calls;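 note: parasites and compound incubated about four days before reading; 0% = median of neutral control wells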
YB-1 expression = YB-1 expression inhibition; U2OS, qRT-PCR YB-1 vs CDIP delta delta Cp, 16 h; stronger effect = higher value; zero = DMSO, each unit about twofold; actives 0.37% (n = 30,000); delta delta Cp (YB-1 minus CDIP) (no concentration beside the values);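 active = delta delta Cp rounded down to an integer at or above 3, about 3 SD of DMSO wells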;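 note: higher means less YB-1 transcript or more CDIP transcript relative to DMSO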
INS-1E rescue = rescue of cytokine-induced death in INS-1E beta cells; AID 488910; INS-1E cytokine-induced death, ATP luminescence, 48 h; normalised: neutral wells 0, positive control 100; actives 0.1% (n = 20,000); protection from cytokine-induced ATP loss, % at 10 µM;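 active = mean replicate protection from cytokine-induced ATP loss at least 50% and at least 75% of replicates each reaching 50%; inconclusive = meets only one of the two criteria, mean or replicate share; inactive = fails both the mean and replicate share criteria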
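assay system = INS-1E rat insulinoma cells | amount = 8000 cells per well | medium = phenol-red-free RPMI with 5% fetal bovine serum | doses = one compound concentration, pin transfer | timing = 48 h cytokine plus compound treatment, 10 min reagent incubation | also added = IL-1β, TNF-α and IFN-γ cytokine mix | signal = CellTiter-Glo luminescence measuring cellular ATP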
* hit, by the source's call; ? = inconclusive; · = no result given.

SMILES	T cruzi intra	YB-1 expression	INS-1E rescue
C[C@H](CO)N1C[C@H](C)[C@H](CN(C)Cc2ccccc2)Oc2ccc(NS(=O)(=O)c3ccc(Cl)cc3)cc2CC1=O	-25	0.0039	18
COc1ccc2c(=S)c(-c3cc4ccccc4o3)c(C)oc2c1	·	-0.094	·
Cc1nc2c(cnn2-c2ccccc2)c(=O)n1NC(=O)Nc1ccc(Cl)c(Cl)c1	·	9.9*	·
CCc1nc2c(cnn2-c2ccccc2)c(=O)n1CCc1ccccc1	·	0.49	·
O=C(CCCCC(=O)N/N=C/c1ccccc1C(=O)O)NO	-19	-0.019	9
COc1cc([C@H]2OC[C@H]3[C@@H]2CO[C@@H]3c2ccc3c(c2)OCO3)cc(OC)c1OC	·	0.34	·
Cc1ccc(O)c(/C=N/NC(=O)c2ccccc2O)c1	44	0.15	-135
Cc1ccsc1/C=N/NC(=O)CCCCCCC(=O)Nc1ccccc1O	0	-0.54	8
C[C@H](CO)N1C[C@H](C)[C@@H](CN(C)Cc2ccc(Cl)c(Cl)c2)Oc2c(NC(=O)c3ccc(-c4nccs4)cc3)cccc2C1=O	62*	-0.5	-32
COc1ccc(S(=O)(=O)Nc2ccc3c(c2)C(=O)N([C@@H](C)CO)C[C@H](C)[C@H](CN(C)Cc2ccc(Oc4ccccc4)cc2)O3)cc1	74*	-0.33	-48
COc1cccc(NC(=O)N(C)C[C@@H]2OCc3cn(nn3)CCCC(=O)N([C@@H](C)CO)C[C@@H]2C)c1	-10	-0.13	·
C[C@H]1CN([C@@H](C)CO)C(=O)c2cc(NC(=O)Nc3ccc(F)cc3)ccc2O[C@H]1CN(C)Cc1ccc(C(=O)Nc2ccccc2N)cc1	51	-0.035	-4
C[C@@H]1CCCCO[C@@H](CN(C)CC2CCCCC2)[C@@H](C)CN([C@H](C)CO)C(=O)c2cc(NC(=O)Nc3ccc4c(c3)OCO4)ccc2O1	58*	-0.093	-25
C[C@H](CO)N1C[C@H](C)[C@H](CN(C)Cc2ccc3c(c2)OCO3)Oc2ncc(-c3ccc(F)cc3)cc2C1=O	19	-0.24	·
C[C@@H]1CN([C@H](C)CO)C(=O)Cc2cc(NS(=O)(=O)c3ccccc3)ccc2O[C@@H]1CN(C)S(=O)(=O)c1ccccc1	53	-0.11	5
Cc1ccc(S(=O)(=O)N(C)C[C@@H]2Oc3ncc(C#CCN(C)C)cc3C(=O)N([C@H](C)CO)C[C@@H]2C)cc1	23	0.06	·
COc1ccc2c(c1)c(C(=O)O)c(C)n2CCc1ccc(OC)c(OC)c1	·	-0.32	·
C[C@H](CO)N1C[C@H](C)[C@H](CN(C)Cc2ccc(C(=O)O)cc2)Oc2ccc(NC(=O)Nc3cccc4ccccc34)cc2CC1=O	2	-0.47	5
C[C@@H]1CN([C@@H](C)CO)C(=O)c2cccc(NC(=O)c3nc4ccccc4s3)c2O[C@H]1CN(C)CC1CCCCC1	44	-0.031	-61
Cc1ccc(S(=O)(=O)N(C)C[C@H]2OCCCC[C@@H](C)Oc3ccc(NC(=O)NC(C)C)cc3C(=O)N([C@H](C)CO)C[C@@H]2C)cc1	-19	-0.15	4
C[C@H]1CN([C@@H](C)CO)C(=O)c2cc(NC(=O)Nc3ccccc3)ccc2O[C@H]1CN(C)Cc1ccc2c(c1)OCO2	52*	-0.45	·
C[C@H]1CN([C@@H](C)CO)C(=O)c2cccc(NC(=O)c3ccc(-c4nccs4)cc3)c2O[C@H]1CN(C)Cc1ccc(C(=O)Nc2ccccc2N)cc1	71*	-0.39	-15
C[C@H](CO)N1C[C@H](C)[C@@H](CN(C)Cc2ccc(Oc3ccccc3)cc2)Oc2c(NC(=O)C3CCCCC3)cccc2C1=O	75*	-0.5	-62
C[C@@H]1CN([C@H](C)CO)C(=O)c2cccc(NC(=O)c3ccc(-c4nccs4)cc3)c2O[C@H]1CN(C)Cc1ccc(Oc2ccccc2)cc1	81*	0.14	-22
C[C@@H]1CN([C@H](C)CO)C(=O)c2cc(NC(=O)Nc3ccc(F)cc3)ccc2O[C@H]1CN(C)Cc1ccc(C(=O)O)cc1	-7	-0.19	·
SMILES	T cruzi intra	YB-1 expression	INS-1E rescue
C[C@@H]1CN([C@H](C)CO)C(=O)c2cc(NC(=O)Nc3ccc(C(F)(F)F)cc3)ccc2O[C@H]1CN(C)S(=O)(=O)c1ccc(F)cc1	65*	0.3	-30
C[C@@H]1O[C@@H](O[C@H]2[C@@H](O)[C@@H](C)O[C@@H](O[C@H]3[C@H](O)[C@@H](O)[C@H](O[C@H]4CC[C@@]5(C)C(CC[C@]6(C)C5C=CC5=C7CC(C)(C)CC[C@]7(CO)CC[C@]56C)[C@]4(C)CO)O[C@@H]3CO)[C@@H]2O[C@@H]2O[C@H](CO)[C@@H](O)[C@H](O)[C@H]2O)[C@H](O)[C@H](O)[C@H]1O (some centres undefined)	·	-0.014	·
C[C@H]1CN([C@@H](C)CO)C(=O)Cc2cc(NS(=O)(=O)c3ccccc3)ccc2O[C@H]1CN(C)Cc1ccc(C(F)(F)F)cc1	48	0.42	-1
C[C@@H]1CN([C@H](C)CO)C(=O)c2cccc(NC(=O)c3ccc(-c4nccs4)cc3)c2O[C@H]1CN(C)Cc1ccc(C(F)(F)F)cc1	43	0.2	-24
C/C=C/[C@H](CCn1cc([C@H](O)c2ccccc2)nn1)[Si](C)(C)c1ccc(OC)cc1	·	0.028	·
C[C@@H]1CCCCO[C@H](CN(C)C(=O)Nc2ccc(C(F)(F)F)cc2)[C@@H](C)CN([C@H](C)CO)C(=O)c2cc(NS(=O)(=O)c3ccc(Cl)cc3)ccc2O1	66*	-0.072	-47
Cc1noc(C)c1NC(=O)N(C)C[C@@H]1Oc2ccc(NC(=O)CCCN(C)C)cc2C(=O)N([C@H](C)CO)C[C@H]1C	-13	-0.095	-3
C[C@H](CO)N1C[C@H](C)[C@H](CN(C)Cc2ccccc2)Oc2c(NC(=O)c3ccncc3)cccc2C1=O	81*	-0.0056	-1
COc1ccc(S(=O)(=O)N(C)C[C@@H]2Oc3c(NC(=O)Nc4ccc(C(F)(F)F)cc4)cccc3C(=O)N([C@@H](C)CO)C[C@H]2C)cc1	2	-0.074	-7
C[C@@H]1CCCCO[C@H](CN(C)S(=O)(=O)c2cccs2)[C@@H](C)CN([C@H](C)CO)C(=O)c2cc(NC(=O)Nc3ccc4c(c3)OCO4)ccc2O1	-15	0.22	0
C[C@H]1CN([C@@H](C)CO)C(=O)Cc2cc(NC(=O)Nc3ccc(F)cc3)ccc2O[C@H]1CN(C)Cc1ccc(-c2ccccc2)cc1	22	0.092	-44
Cc1ccccc1C(=O)N1N=C(c2ccc(Br)cc2)CC1c1nc2ccccc2[nH]1 (centres undefined)	·	-0.25	·
C[C@@H]1CN([C@H](C)CO)C(=O)Cc2cc(NS(=O)(=O)c3ccc(Cl)cc3)ccc2O[C@H]1CN(C)Cc1ccc(Oc2ccccc2)cc1	64*	-0.14	-11
C[C@@H]1CN([C@@H](C)CO)C(=O)c2cccc(NC(=O)C3CC3)c2O[C@H]1CN(C)Cc1ccc(Oc2ccccc2)cc1	63*	-0.28	-68
CN(C)C(=O)[C@]1(CCS(=O)(=O)c2ccccc2)N=C(c2ccc(OCCCO)cc2)O[C@@H]1c1ccccc1	·	0.098	·
C[C@@H]1CN([C@@H](C)CO)C(=O)Cc2cc(NS(=O)(=O)c3ccccc3)ccc2O[C@@H]1CN(C)Cc1ccc(Cl)c(Cl)c1	53	0.17	-28
